Assay [1] addresses T1, Sodium/glucose cotransporter 2 (Homo sapiens, UniProt P31639).
T1 sequence (P31639 whole entry): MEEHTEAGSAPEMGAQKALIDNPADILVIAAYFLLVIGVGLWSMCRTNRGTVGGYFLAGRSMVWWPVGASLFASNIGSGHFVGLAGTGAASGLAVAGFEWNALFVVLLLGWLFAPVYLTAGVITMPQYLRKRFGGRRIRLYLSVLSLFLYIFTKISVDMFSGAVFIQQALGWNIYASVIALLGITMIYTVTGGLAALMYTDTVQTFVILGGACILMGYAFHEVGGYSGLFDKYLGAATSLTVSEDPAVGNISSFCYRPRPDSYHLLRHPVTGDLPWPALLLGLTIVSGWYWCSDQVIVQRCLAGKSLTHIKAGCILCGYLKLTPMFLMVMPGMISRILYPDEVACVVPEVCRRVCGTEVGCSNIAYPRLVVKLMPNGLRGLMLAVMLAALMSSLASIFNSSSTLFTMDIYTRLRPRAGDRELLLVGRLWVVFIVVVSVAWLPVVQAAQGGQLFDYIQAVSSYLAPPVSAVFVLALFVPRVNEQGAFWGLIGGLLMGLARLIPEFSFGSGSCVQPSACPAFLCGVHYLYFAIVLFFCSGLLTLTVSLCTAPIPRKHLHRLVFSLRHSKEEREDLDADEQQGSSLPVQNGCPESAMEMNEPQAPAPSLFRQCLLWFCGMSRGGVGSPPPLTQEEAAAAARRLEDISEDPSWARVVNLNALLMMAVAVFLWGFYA
Nature of the assay: Inhibition of human SGLT2 expressed in HEK293 cells assessed as inhibition of [14C]alpha-methylglucopyranoside uptake. It is filed as cell-based. The gist of the method:
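Cells stably expressing human SGLT2 were used to measure sodium-coupled uptake of [14C]α-methylglucopyranoside, a metabolically stable SGLT-specific glucose analogue. Uptake was measured across increasing compound concentrations, and IC50 was derived from the inhibition of uptake.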

Assay [2] addresses T2, Sodium/glucose cotransporter 2 (Mus musculus, UniProt Q923I7).
T2 sequence (Q923I7 whole entry): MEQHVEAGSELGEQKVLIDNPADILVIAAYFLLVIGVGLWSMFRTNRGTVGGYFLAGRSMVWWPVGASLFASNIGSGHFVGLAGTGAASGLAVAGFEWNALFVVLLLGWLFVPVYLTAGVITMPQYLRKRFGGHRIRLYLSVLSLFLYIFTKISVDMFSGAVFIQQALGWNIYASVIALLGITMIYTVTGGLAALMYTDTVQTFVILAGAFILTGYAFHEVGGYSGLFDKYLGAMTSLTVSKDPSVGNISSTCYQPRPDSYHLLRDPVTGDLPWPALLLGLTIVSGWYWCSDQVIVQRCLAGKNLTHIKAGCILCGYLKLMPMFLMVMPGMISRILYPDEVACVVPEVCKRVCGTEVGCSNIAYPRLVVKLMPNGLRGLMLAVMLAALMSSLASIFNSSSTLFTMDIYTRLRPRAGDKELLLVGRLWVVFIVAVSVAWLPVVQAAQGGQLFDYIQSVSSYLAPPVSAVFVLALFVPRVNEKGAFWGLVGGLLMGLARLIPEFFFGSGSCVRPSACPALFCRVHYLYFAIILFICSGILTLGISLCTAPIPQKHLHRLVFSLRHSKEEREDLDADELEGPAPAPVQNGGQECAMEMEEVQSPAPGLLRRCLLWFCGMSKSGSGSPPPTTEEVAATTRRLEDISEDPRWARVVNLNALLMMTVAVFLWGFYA
Nature of the assay: Inhibition of mouse SGLT2-mediated [14C]alpha-methylglucopyranoside uptake by cell based assay.

Assay [3] relates to Mus musculus. Nature of the assay: Induction of glucosuria in high fat diet induced obese albino C57 mouse at 10 to 100 mg/kg, po administered as single administration measured after 17 hrs by glucose excretion assay. Type of assay: functional, organism-based. A digest of the protocol:
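Adult C57 diet-induced obese mice were given one oral gavage dose spanning 10 to 100 mg/kg. Urinary glucose excretion was measured over the first 17 h after dosing, n = 6 per group, with a vehicle-treated group included.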

Assay [4] deals with Mus musculus. Nature of the assay: Induction of glucosuria in high fat diet induced obese albino C57 mouse at 30 mg/kg, po administered as single administration measured after 24 hrs by glucose excretion assay. Type of assay: functional, organism-based. The arrangement: dose 30 mg/kg. A digest of the protocol:
(§1)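 DIO mice received one dose, either by oral gavage or as a dietary admixture. Urinary glucose excretion was then followed past 24 h, n = 6.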

The test system of assay [5] is Mus musculus. Description: Induction of glucosuria in high fat diet induced obese albino C57 mouse at 259 mg/kg administered daily through diet for 4 consecutive days by glucose excretion assay. Type of assay: functional, organism-based. The arrangement: dose 259 mg/kg. A digest of the protocol:
(§2)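 DIO mice received the compound as a dietary admixture for 4 consecutive days. Average daily intakes were 8, 26, 77 and 259 mg/kg. Urinary glucose excretion was measured each day, n = 6.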

In assay [6] the test system is Mus musculus. Description: Induction of glucosuria in high fat diet induced obese albino C57 mouse at 75 mg/kg, po administered as single administration measured after 24 hrs by glucose excretion assay. Type of assay: functional, organism-based. Set-up: dose 75 mg/kg. A digest of the protocol: as §1
The subject of assay [7] is Mus musculus. Nature of the assay: Induction of glucosuria in high fat diet induced obese albino C57 mouse at 75 mg/kg administered through diet measured after 24 hrs by glucose excretion assay. Type of assay: functional, organism-based. The arrangement: dose 75 mg/kg. A digest of the protocol:
as §1

Assay [8] concerns Mus musculus. Nature of the assay: Induction of glucosuria in high fat diet induced obese albino C57 mouse at 77 mg/kg administered daily through diet for 4 consecutive days by glucose excretion assay. It is filed as functional, organism-based. Set-up: dose 77 mg/kg. The gist of the method: as §2
Assay [9] has as its system Mus musculus. Nature of the assay: Induction of glucosuria in high fat diet induced obese albino C57 mouse at 26 mg/kg administered daily through diet for 4 consecutive days by glucose excretion assay. Type of assay: functional, organism-based. The arrangement: dose 26 mg/kg. The gist of the method:
as §2

Usually IC50 stands for the point on the concentration scale where inhibition reaches its midpoint.

SMILES strings stand for the structures. Active and inactive are the calls of the source. No cut-off for these calls is given here.

For the compound `CCOc1ccc(Cc2cc([C@@H]3OC(OC)[C@H](F)[C@H](O)[C@H]3O)ccc2Cl)cc1` (mixture of isomers), the concentration for half-maximal inhibition (IC50) was found to be 600 nM in assay [1] and 220 nM in assay [2].

As for `CCOc1ccc(Cc2cc([C@@H]3OC(OCCO)[C@@H](O)[C@H](O)[C@H]3O)ccc2Cl)cc1` (mixture of isomers), the 50% inhibitory concentration (IC50) turned out to be 36 nM in assay [1] and 23 nM in assay [2].

In the case of `CCOc1ccc(C(=O)c2cc([C@@H]3OC(OC)[C@@H](O)[C@H](O)[C@H]3O)ccc2Cl)cc1` (single isomer, unassigned), the IC50 in assay [1] stood at 100 nM; in assay [2], 57 nM.

For `CCOc1ccc(Cc2cc([C@@H]3OC(OC(C)C)[C@@H](O)[C@H](O)[C@H]3O)ccc2Cl)cc1` (mixture of isomers), the figures for the half-maximal inhibitory concentration (IC50) in [1] and in assay [2] were 420 nM and 190 nM, respectively.

Turning to `COC1O[C@@H](c2ccc(Cl)c(Cc3ccc(Oc4nccs4)cc3)c2)[C@H](O)[C@@H](O)[C@@H]1O` (mixture of isomers), the IC50 worked out at 150 nM in assay [1] and 60 nM in [2].

Take `CCOc1ccc(Cc2cc([C@@H]3OC(OC)C[C@H](O)[C@H]3O)ccc2Cl)cc1` (mixture of isomers): the IC50 was above 30000 nM in assay [1] and 14000 nM in assay [2].

`CCOc1ccc(Cc2cccc([C@@H]3OC(OC)[C@@H](O)[C@H](O)[C@H]3O)c2)cc1` (mixture of isomers): the IC50 in assay [1] was 1100 nM; in assay [2], 220 nM.

In the case of `CCOc1ccc(Cc2cc([C@@H]3OC(O)[C@@H](O)[C@H](O)[C@H]3O)ccc2Cl)cc1` (mixture of isomers), the 50% inhibitory concentration (IC50) in [1] was determined as 280 nM; in assay [2], 100 nM.

In the case of `CCOc1ccc(Cc2cc([C@]3(C)OC(OC)[C@@H](O)[C@H](O)[C@H]3O)ccc2Cl)cc1` (mixture of isomers), the concentration for half-maximal inhibition (IC50) came to 590 nM in assay [1] and 220 nM in [2].

Consider `CCOc1ccc(Cc2cc([C@H]3OC(OC)[C@H](O)[C@@H](O)[C@@H]3O)ccc2Cl)cc1` (stereo partly drawn), for which the half-maximal inhibitory concentration (IC50) is above 30000 nM in assay [1] and 9200 nM in assay [2].

Turning to `COC1O[C@@H](c2ccc(Cl)c(Cc3ccc(OCCO)cc3)c2)[C@H](O)[C@@H](O)[C@@H]1O` (mixture of isomers), the half-inhibitory concentration (IC50) in [1] stood at 36 nM; in assay [2], 9.5 nM.

`CCOc1ccc(-c2cccc([C@@H]3OC(OC)[C@@H](O)[C@H](O)[C@H]3O)c2)cc1` (mixture of isomers): the IC50 in assay [1] worked out at 4600 nM; in [2] it was 1900 nM.

`CCOc1ccc(Cc2cc([C@@H]3OC(OC)[C@@H](O)[C@H](O)[C@H]3O)ccc2Cl)cc1` (mixture of isomers; 7b): the IC50 in assay [1] was found to be 4800 nM; in [2], 280 nM.

For the compound `CCOc1ccc(Cc2cc([C@@H]3OC(OC)[C@@H](O)[C@H](O)[C@H]3O)ccc2C)cc1` (mixture of isomers), the values for the concentration for half-maximal inhibition (IC50) in [1] and in [2] were 55 nM and 23 nM, respectively.

With `CCOc1ccc(Oc2cc([C@@H]3OC(OC)[C@@H](O)[C@H](O)[C@H]3O)ccc2Cl)cc1` (mixture of isomers), the IC50 in [1] was 2400 nM; in [2], 1900 nM.

Consider `CCOc1ccc(Cc2cc([C@@H]3OC(OCC)[C@@H](O)[C@H](O)[C@H]3O)ccc2Cl)cc1` (mixture of isomers), for which the half-inhibitory concentration (IC50) in assay [1] stood at 58 nM; in assay [2], 19 nM.

Take `COC1O[C@@H](c2ccc(Cl)c(Cc3ccc(OC(=S)N(C)C)cc3)c2)[C@H](O)[C@@H](O)[C@@H]1O` (mixture of isomers): the IC50 in assay [1] was determined as 740 nM; in assay [2], 330 nM.

On to `CCOc1ccc(Cc2cc([C@@H]3OC(OC)[C@@H](O)[C@H](O)[C@H]3O)ccc2Cl)cc1` (mixture of isomers; 7a), for which, in assay [3], the Activity entry is “Dose-dependent effect”.

`CCOc1ccc(Cc2cc([C@@H]3OC(OC(C)C)[C@@H](O)[C@H](O)[C@H]3O)ccc2Cl)cc1` (stereo in doubt; 9b): the IC50 in [1] worked out at 33 nM; in [2], 15 nM.

Consider `CCOc1ccc(Cc2cc([C@@H]3OC(OC)[C@@H](O)[C@H](O)[C@H]3O)ccc2Cl)cc1` (mixture of isomers; 7c), for which the outcome in [4], in [5], in [6], in assay [7], in assay [8] and in assay [9] was Active. For the same compound, the Activity entry in assay [3] is “Dose-dependent effect”.

In the case of `COC1O[C@@H](c2ccc(Cl)c(Cc3ccc(O[C@H]4CCN(C)C4)cc3)c2)[C@H](O)[C@@H](O)[C@@H]1O` (mixture of isomers), the half-maximal inhibitory concentration (IC50) came to 170 nM in [1] and 92 nM in assay [2].

`COCCOc1ccc(Cc2cc([C@@H]3OC(OC)[C@@H](O)[C@H](O)[C@H]3O)ccc2Cl)cc1` (mixture of isomers): the IC50 in assay [1] was 45 nM; in [2] it was 16 nM.

Consider `COC1O[C@@H](c2ccc(Cl)c(Cc3ccc(O)cc3)c2)[C@H](O)[C@@H](O)[C@@H]1O` (mixture of isomers), for which the 50% inhibitory concentration (IC50) in assay [1] is 32 nM; in assay [2], 8 nM.

As to `COc1ccc(Sc2cc([C@@H]3OC(OC)[C@@H](O)[C@H](O)[C@H]3O)ccc2Cl)cc1` (mixture of isomers), the values for the concentration for half-maximal inhibition (IC50) in [1] and in [2] were 180 nM and 100 nM, respectively.

As to `CCOc1ccc(Cc2cc([C@@H]3OC(OC)[C@@H](O)[C@H](O)[C@H]3O)ccc2Cl)cc1` (stereo in doubt; 6a), the 50% inhibitory concentration (IC50) in [1] was determined as 25 nM; in [2], 7.1 nM.

For the compound `CCOc1ccc(Cc2cc([C@@H]3OC(OCCN(C)C)[C@@H](O)[C@H](O)[C@H]3O)ccc2Cl)cc1` (mixture of isomers), the concentration for half-maximal inhibition (IC50) in assay [1] was found to be 3600 nM; in assay [2], 2200 nM.

For the compound `CCOc1ccc(Cc2cc([C@@H]3OC(OCc4ccccc4)[C@@H](O)[C@H](O)[C@H]3O)ccc2Cl)cc1` (mixture of isomers), the half-inhibitory concentration (IC50) in [1] came out at 620 nM; in assay [2], 330 nM.

The values are drawn from ChEMBL document CHEMBL1156071, “Novel L-xylose derivatives as selective sodium-dependent glucose cotransporter 2 (SGLT2) inhibitors for the treatment of type 2 diabetes” (J Med Chem, 2009).
